# CRFR2-BP ag: CRF-BP/CRF-R2 complex agonism; 350,000 tested, 0.46% active; AID 588473; activation, % at 13.2 µM; HEK293 CRF-R2/CRF-BP, calcium dye fluorescence (FLIPR); percent of saturating CRF peptide response;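 active means activation of at least 50%, plus an integration ratio under a set limit after plate pattern correction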;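 further: plate controls were neutral control wells without compound for no effect and CRF at EC100 for full effect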
# OXTR agonist: agonists of human oxytocin receptor; 320,000 tested, 0.32% active; P30559; activation, % at 3 µM; CHO-OTR cells, Fluo-8 calcium fluorescence; normalized: DMSO 0%, oxytocin 100%;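 active means activation above the mean of all tested compounds plus 3 SD, cutoff set per screening run, cut at about 20% in these data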;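 further: peak over basal fluorescence ratio from a 100 s FLIPR kinetic read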
# Target sequence (P30559 whole entry, looked up): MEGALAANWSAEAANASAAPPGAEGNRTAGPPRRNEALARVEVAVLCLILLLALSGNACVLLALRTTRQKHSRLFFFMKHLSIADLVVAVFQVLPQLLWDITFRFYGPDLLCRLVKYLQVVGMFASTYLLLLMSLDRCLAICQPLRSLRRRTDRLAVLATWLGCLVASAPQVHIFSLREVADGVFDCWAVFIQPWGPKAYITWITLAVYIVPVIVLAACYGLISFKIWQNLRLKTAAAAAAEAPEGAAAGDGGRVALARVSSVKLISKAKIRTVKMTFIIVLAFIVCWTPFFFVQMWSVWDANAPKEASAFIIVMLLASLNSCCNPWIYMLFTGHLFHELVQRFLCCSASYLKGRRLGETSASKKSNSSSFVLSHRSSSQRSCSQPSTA
# zfTRPN1 agonist: activates the zebrafish TRPN1 channel; activation, % at 3 µM; 220,000 tested, 0.18% active; HEK293 zebrafish TRPN1-YFP, Fluo-8 calcium fluorescence; 100% = response to 87 µM carbachol;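 active means activation above its plate's cutoff, the mean activation of test wells on that plate plus 3 SD, cut at about 19% in these data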;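 further: 0% = DMSO alone and 100% = 87 µM carbachol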
#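 Control set: carbachol 87 µM as high control, DMSO as low control; system: HEK293 stable line with zebrafish TRPN1-YFP; read-out: % activation versus carbachol response; detection: intracellular calcium fluorescence with Fluo-8; doses: single test compound dose, 3 µM nominal, 0.3% DMSO; schedule: dye 1 h 37 °C plus 30 min RT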
# V1aR counter: activates human V1a receptor in oxytocin agonist counter-screen; CHO-V1R cells, Fluo-8 calcium fluorescence, agonist mode; 0% DMSO, 100% 3 nM vasopressin; 320,000 tested, 0.25% active; activation, % at 3 µM;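 active means activation above the mean activation of all tested compounds plus 3 SD, per screening run, cut at about 20% in these data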;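 further: signal is peak over basal fluorescence ratio across a 100 second FLIPR read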
# TRPML3 agonist: activates the human TRPML3 channel. 220,000 tested, 0.29% active. activation, % at 3 µM. Q8TDD5. HEK293 TRPML3-YFP, Fluo-8 calcium fluorescence; 100% = the carbachol control signal;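 active means activation above its plate's cutoff, the mean activation of the plate's test wells plus 3 SD, cut at about 12% in these data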;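 further: 0% = DMSO only wells and 100% = carbachol wells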
#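 Material: TRPML3-YFP stable HEK293 cells | Dosing: One concentration, 3 µM nominal, 0.3% DMSO | Timing: 125 s total fluorescence read per well | Technique: Fluo-8 calcium dye fluorescence, ex 470-495, em 515-575 nm | Measure: Percent activation from peak-to-basal fluorescence ratio, scaled between DMSO and carbachol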
# OXTR potentiate: human OXTR potentiation | 320,000 tested, 0.061% active | P30559 | AID 2445 | CHO-OTR cells, Fluo-8 calcium fluorescence, potentiator mode; 0% = oxytocin EC15, 100% = EC100 | activation, % at 3 µM;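 active means activation above that plate's cutoff, the mean activation of tested compounds plus 3 SD, cut at about 6.6% in these data, passing the limit was not always enough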;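 further: 100% uses oxytocin at 75 nM as the full agonist control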
#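 Assay system: CHO-OTR cells, human receptor / Also added: oxytocin at about EC15, sub-maximal agonist stimulus / Dosing: single dose, 3.0 µM nominal final compound concentration / Incubation: 6 min pre-incubation, 100 s read / Technique: Fluo-8 calcium dye fluorescence / Read-out: % activation vs EC15 and EC100 oxytocin / Benchmarks: EC15 oxytocin low, 75 nM oxytocin high / Replicates: singlicate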
# Active calls of the source: *; x = no result given. In the library only some 0.83% were active in any assay of this set; here they are far more common.
SMILES,CRFR2-BP ag,OXTR agonist,zfTRPN1 agonist,V1aR counter,TRPML3 agonist,OXTR potentiate
N#C/C(=C/c1ccc(-c2ccc([N+](=O)[O-])cc2)o1)c1nnc(N2CCOCC2)n1-c1ccccc1,175.6*,x,x,x,x,x
N#C/C(=C\c1ccccn1)c1nc2ccccc2s1,81.7*,27.5*,26.2*,30.6*,7.5,-16.1
Cc1cc(/C=C(\C#N)c2nnc(N3CCOCC3)n2-c2ccccc2)c(C)n1-c1ccccc1,x,0.5,1.4,0.0,0.4,-8.1
O=[N+]([O-])c1ccc(-c2cn3nc(-c4ccccc4)c(-c4ccccc4)nc3n2)cc1,66.0*,0.4,1.7,0.7,0.5,-4.0
O=C1c2ccc(-c3ccc4c(c3)C(=O)N(CCCO)C4=O)cc2C(=O)N1CCCO,-1.9,1.0,0.6,-0.9,1.1,3.4
CCN(CC)c1ccc(/C=C/C(=O)C2C(=O)C=C(C)OC2=O)cc1 (configuration not stated),377.1*,158.1*,34.8*,141.3*,16.2*,-29.3
CCSc1nnc(SCC(=O)c2c(N)n(C)c(=O)n(C)c2=O)s1,4.1,x,x,x,x,x
O=C(COC(=O)c1cc(=O)[nH]c(=O)[nH]1)Nc1ccccc1F,0.4,1.3,x,0.5,x,2.4
CCOC(=O)Cc1csc(NC(=O)CSc2nnc(-c3ccncc3)o2)n1,121.4*,-0.2,2.9,0.9,0.9,-7.9
O=c1[nH]c2ccccc2nc1/C=C(\O)c1cccs1,224.0*,22.8*,11.3,29.4*,5.4,-15.0
Cc1cc(OCC(O)CN2CCc3ccccc3C2)ccc1Cl (configuration not stated),-1.1,0.1,x,1.6,x,0.7
CCOc1cc(/C=C2/SC(=S)N(Cc3ccccc3)C2=O)ccc1O,3.6,25.7*,x,36.6*,x,-16.5
Cc1cc(N2CCCCC2)nc(N)n1,235.3*,0.7,10.9,1.1,11.2,-8.8
Cc1ccc(OCC(=O)NNC(=S)NC(=O)c2cccs2)c(C)c1,50.5*,x,x,x,x,x
C[C@@H]1CN([C@H](C)CO)C(=O)c2cc(C#CC3CC3)cnc2O[C@H]1CN(C)S(C)(=O)=O,-1.7,x,x,x,x,x
CC(C)n1cc(/C=N/Nc2ccc(C(=O)O)cc2)c2ccccc21,-5.2,4.9,x,7.5,x,-15.4
Cc1cccc(C)c1NC(=O)C(=O)NCC1CCCN1S(=O)(=O)c1ccccc1 (configuration not stated),-0.3,-1.9,x,0.0,x,-11.8
COc1ccc(CN2C(=O)C(CC(=O)NCCCN(C)C)CC(C(=O)N(C)C)=C2C)cc1 (configuration not stated),-1.9,x,x,x,x,x
CCCS(=O)(=O)c1nc(S(=O)(=O)c2ccc(C)cc2)c(N2CCCC2)s1,89.3*,-0.8,0.8,-0.5,1.1,-22.8
N#Cc1c(-c2ccccc2Cl)cc(C2CC2)nc1N,16.0,35.7*,-1.0,30.3*,-0.6,-8.1
C[C@@H]1CN([C@H](C)CO)C(=O)CCCn2nncc2CO[C@H]1CN(C)C,-1.9,x,x,x,x,x
NC(=O)CC(NC(=O)c1ccc(Br)cc1)c1ccc(NC2CCCCCC2)c([N+](=O)[O-])c1 (configuration not stated),-1.4,-0.2,x,0.1,x,-8.3
O=C(/C=C/c1cn(CC(O)CN2CCCCCC2)c2ccccc12)c1cccs1 (configuration not stated),64.9*,6.2,2.1,2.3,2.1,-8.2
CCOc1cc(-n2cnnn2)c(OCC)cc1NC(=O)c1cc2ccc(N(CC)CC)cc2oc1=O,x,x,0.7,x,-0.3,x
Cc1cc(C)nc(N2CCN(c3ccc(F)cc3)CC2)n1,-0.4,x,x,x,x,x
SMILES,CRFR2-BP ag,OXTR agonist,zfTRPN1 agonist,V1aR counter,TRPML3 agonist,OXTR potentiate
COC(=O)c1ccc2c(c1)C(C)(C)C(/C=C/c1ccc(OC)c(OC)c1OC)=[N+]2C,2.9,4.3,0.8,7.2,2.1,-5.2
CCN(CC)C(=O)C1c2ccccc2Oc2ccccc21,-0.6,47.6*,x,64.0*,x,-7.7
CN1/C(=C\C(=O)Nc2ccc(Cl)cc2)C(C)(C)c2ccccc21,0.2,-0.7,1.4,-0.1,0.7,-8.6
CCCN1C(=O)/C(=C/c2ccc(N3CCCC3)c(C)c2)NC1=S,346.1*,112.2*,84.6*,113.0*,52.1*,-24.5
O=C1N/C(=N\S(=O)(=O)Cc2ccccc2)S/C1=C/c1cc([N+](=O)[O-])ccc1O,104.0*,43.1*,63.8*,62.6*,31.0*,-13.5
COCCOC(=O)/C(=C/c1ccc(OC(=O)c2ccccc2)cc1)C(C)=O,57.2*,-1.4,-1.0,-0.1,0.3,1.2
COc1ccc(/C=C2/CC/C(=C\c3ccc(OC)c(OC)c3OC)C2=O)c(OC)c1OC,52.2*,-0.2,1.6,2.3,0.4,-2.1
COc1ccccc1NS(=O)(=O)c1cc([N+](=O)[O-])ccc1N/N=C/c1c(C)[nH]c2ccccc12,37.2,16.7,0.8,14.7,1.2,-9.2
N#C/C(=C(/O)c1cccc(F)c1)c1nc2ccccc2s1,50.7*,14.6,13.4,8.5,0.9,-17.2
Cc1ccc2[nH]c3c(=O)n(CC(=O)N4CC(C)CC(C)C4)ncc3c2c1 (configuration not stated),-0.9,1.2,x,5.3,x,-6.3
CC(C(=O)Nc1cccnc1)c1ccc([N+](=O)[O-])cc1 (configuration not stated),1.0,6.3,2.4,9.5,2.4,-11.6
Cc1ccc(S(=O)(=O)/N=C2/NC(=O)/C(=C\c3cc(Br)cc(Br)c3O)S2)cc1,76.9*,x,x,x,x,x
CC(C(=O)Nc1ccc2c(c1)OCCO2)c1ccc([N+](=O)[O-])cc1 (configuration not stated),110.2*,44.5*,19.9*,42.8*,13.5*,-20.8
CCCCN(C)CC(O)Cn1cc(/C=C/C(=O)c2cccs2)c2ccccc21 (configuration not stated),33.4,11.8,5.5,6.0,3.9,-7.0
CC(=O)Nc1ccc(NC(=O)C2CCCN(c3ncccn3)C2)cc1 (configuration not stated),-1.4,1.1,-0.5,0.7,0.6,-8.9
COc1ccc(CNC(=O)[C@@H]2CC=C[C@@H]3CCN(Cc4ccc(Cl)c(Cl)c4)C(=O)[C@@H]32)cc1,-0.1,-1.6,x,0.1,x,-10.2
Cc1ccc(S(=O)(=O)N2CCC(=O)N(C(COCc3ccc(Cl)c(Cl)c3)Cc3ccccc3)CC2)cc1 (configuration not stated),70.8*,0.3,-1.1,-0.5,0.2,-7.3
CCN(CC)c1ccc(/C=C(/C#N)c2nc3ccc(C)cc3[nH]2)c(OC(C)C)c1,175.9*,69.0*,29.7*,49.8*,22.7*,-14.1
O=[N+]([O-])c1ccc(N/N=C/c2c[nH]c3ccccc23)c(S(=O)(=O)Nc2ccc(Cl)cc2)c1,93.8*,0.6,-0.7,1.1,0.2,-10.8
Cc1ccc(C(=O)CN(CCCC(N)=O)S(=O)(=O)c2ccc([N+](=O)[O-])cc2)cc1,0.2,-2.2,x,-0.1,x,-0.2
O=C(NCC(c1ccco1)N1CCCC1)c1cc2cc(Cl)ccc2o1 (configuration not stated),57.0*,0.8,x,1.6,x,-4.1
S=C(NCCCc1ccccc1)Nc1ccccc1Cl,6.4,5.0,145.0*,5.6,1.8,-10.9

# Compound activity deposited in PubChem by several laboratories.
